Assay results taken from ChEMBL document CHEMBL2057177, “Analogues of fenarimol are potent inhibitors of Trypanosoma cruzi and are efficacious in a murine model of Chagas disease” (J Med Chem, 2012).
Values after ≈ are worked out from the molar mass of the structure shown.

Assays:
[1] = system: Trypanosoma cruzi; assay: Antitrypanosomal activity against trypomastigotes of Trypanosoma cruzi Tulahuen expressing the beta- galactosidase gene infected rat L6 cells after 96 hrs; assay type: functional, organism-based; conditions: L6, 96 h
In short: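 Tulahuén trypomastigotes expressing β-galactosidase, maintained by serial passage in L6 cells. L6 cells seeded and left 24 h at 37 °C, 5% CO2, then infected at MOI 3 for 48 h. Compound exposure 96 h, benznidazole control. CPRG with 0.3% Nonidet P-40 added, absorbance at 530 nm after 4−6 h. IC50 taken from % inhibition curve; mean of at least two assays.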

[2] = system: L6; assay: Cytotoxicity against rat L6 cells after 72 hrs by Alamar Blue assay; assay type: cell-based; conditions: L6, 72 h
In short: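 L6 rat skeletal myoblasts in RPMI 1640 with 10% FBS. Exposed to compound for 72 h, seven-point serial dilutions in triplicate. Alamar Blue read at 570 and 630 nm. IC50 is the mean of at least two assays; podophyllotoxin used as control.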

[3] = Kinetic solubility of the compound at pH 6.5 by nephelometric analysis; assay type: physicochemical; conditions: buffer, read-out: Kinetic_solubility
[4] = molecular target: CYP3A4/5 (Homo sapiens, UniProt P08684+P20815); assay: Inhibition of CYP3A4/5 in human liver microsomes; assay type: ADME, Microsome
[5] = Plasma concentration in Swiss mouse at 20 mg/kg, po after 1 hr; assay type: ADME, organism-based; parameters: dose 20 mg/kg, route oral
In short: (§1)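 Nonfasted male Swiss outbred mice (23.8–39.9 g), fed throughout. Dosed by oral gavage as solution or suspension in aqueous vehicle. Plasma assayed by LC-MS against blank-plasma standards after acetonitrile precipitation; LLOQ 0.001–0.015 μM.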

[6] = Plasma concentration in Swiss mouse at 20 mg/kg, po after 8 hrs; assay type: ADME, organism-based; parameters: dose 20 mg/kg, route oral; in short: as §1
[7] = Plasma concentration in Swiss mouse at 20 mg/kg, po after 24 hrs; assay type: ADME, organism-based; parameters: dose 20 mg/kg, route oral
[8] = Plasma concentration in Swiss mouse at 100 mg/kg, po after 1 hr; assay type: ADME, organism-based; parameters: dose 100 mg/kg, route oral
In short: (§2)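 Nonfasted male Swiss Outbred mice weighing 23.8−39.9 g, with food and water freely available, dosed by oral gavage as an aqueous solution or suspension. Plasma proteins precipitated with acetonitrile and compound quantified by LC-MS against standards made in blank mouse plasma. Lower limit of quantitation 0.001−0.015 μM.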

[9] = Plasma concentration in Swiss mouse at 100 mg/kg, po after 8 hrs; assay type: ADME, organism-based; parameters: dose 100 mg/kg, route oral; in short: as §2

SMILES | IC50 [1] [nM] | IC50 [2] [nM] | other results
OC(c1ccc(Cl)cc1)(c1ccc(Cl)cc1)c1cccnc1 | 95 | – | –
OC(c1ccc(C(F)(F)F)cc1)(c1ccc(C(F)(F)F)cc1)c1cccnc1 | 15 | – | –
Clc1ccc(C(c2ccc(Cl)cc2)c2cncnc2)cc1 | 683 | – | –
OC(c1ccc(Cl)cc1)(c1ccc(Cl)cc1)c1cncnc1 | 220 | – | –
Clc1ccc(C(c2ccc(Cl)cc2)c2cccnc2)cc1 | 80 | 84700 | –
OC(c1ccc(Cl)cc1)(c1cccnc1)c1ccccc1Cl (racemic) | – | – | solubility kinetic [3]: 3.1 µg/mL (≈ 9.39 µM); IC50 [4]: 600 nM
Cc1ccccc1C(O)(c1ccc(Cl)cc1)c1cccnc1 (racemic) | – | 82000 | –
OC(c1ccc(Cl)cc1)(c1cccnc1)c1ccc(Br)cc1F (racemic) | 26 | 79200 | –
OC(c1ccc(Cl)cc1)(c1cccnc1)c1ccc(Cl)cc1F (racemic) | 10 | 59400 | solubility kinetic [3]: 1.6 µg/mL (≈ 4.6 µM); IC50 [4]: 900 nM
[O-][n+]1cncc(C(O)(c2ccc(Cl)cc2)c2ccccc2Cl)c1 (racemic) | – | > 100000 | –
COC(c1ccc(Cl)cc1)(c1cccnc1)c1ccccc1Cl (racemic) | 90 | 58700 | –
OC(c1ccc(Cl)cc1)(c1ncccn1)c1ccccc1Cl (racemic) | – | > 100000 | –
CC(C)CNC(c1ccc(Cl)cc1)(c1cccnc1)c1ccccc1Cl (racemic) | 606 | – | –
OC(c1ccc(Cl)cc1)(c1cccnc1)c1nccs1 (racemic) | – | > 100000 | –
OC(c1cccnc1)(c1cccs1)c1ccc(Cl)cc1F (racemic) | 5 | > 100000 | –
OC(c1ccc(Cl)cc1)(c1ccncn1)c1ccccc1Cl (racemic) | – | > 100000 | –
CS(=O)(=O)Nc1ccc(C(O)(c2ccc(Cl)cc2)c2cccnc2)cc1 (racemic) | 30 | > 100000 | –
CN(C)c1ccc(C(O)(c2ccc(C(F)(F)F)cc2)c2cccnc2)cc1 (racemic) | 6 | – | –
OC(c1ccc(Cl)cc1)(c1cccnc1)c1cnc(Cl)s1 (racemic) | – | > 100000 | –
NC(=O)c1ccc(C(O)(c2ccc(C(F)(F)F)cc2)c2cccnc2)cc1 (racemic) | – | > 100000 | –
COc1ccc(C(O)(c2ccc(Cl)cc2)c2cccnc2)cc1 (racemic) | 40 | – | –

SMILES | IC50 [1] [nM] | IC50 [2] [nM] | other results
OC(c1ccc(Cl)cc1)(c1cccnc1)c1ccsc1 (racemic) | – | > 100000 | –
CC(C)c1ccc(C(O)(c2ccc(C(F)(F)F)cc2)c2cccnc2)cc1 (racemic) | 2 | 56300 | –
CC(C)Oc1ccc(C(O)(c2ccc(C(F)(F)F)cc2)c2cccnc2)cc1 (racemic) | 4 | – | solubility kinetic [3]: 1.6 µg/mL (≈ 4.13 µM); IC50 [4]: 1400 nM
NC(=O)c1cccc(C(O)(c2cccnc2)c2ccc(Cl)cc2F)c1 (racemic) | 25 | > 100000 | solubility kinetic [3]: 50 µg/mL (≈ 140 µM); IC50 [4]: 3900 nM; concentration at 1 h [5]: 10500 nM; concentration at 8 h [6]: 440 nM; concentration at 24 h [7]: 6 nM
CC(C)C(=O)Nc1ncc(C(O)(c2ccc(Cl)cc2)c2cccnc2)s1 (racemic) | 21 | – | –
OC(c1ccc(Cl)cc1)(c1ccc(C(F)(F)F)cc1)c1cccnc1 (racemic) | 8 | – | –
OC(c1ccc(Cl)cc1)(c1cccnc1)c1ccccc1Br (racemic) | 70 | – | –
CC(C)Oc1ccc(C(O)(c2cccnc2)c2cnc(Cl)nc2)cc1 (racemic) | 304 | > 100000 | –
OC(c1ccc(Br)cc1)(c1ccc(C(F)(F)F)cc1)c1cccnc1 (racemic) | 20 | – | –
CC(C)Oc1ccc(C(O)(c2ccc(Cl)cc2)c2cccnc2)cc1 (racemic) | 2 | – | solubility kinetic [3]: 1.6 µg/mL (≈ 4.52 µM); IC50 [4]: 1900 nM; concentration at 1 h [8]: 9600 nM; concentration at 8 h [9]: 600 nM
CC(C)Oc1ccccc1C(O)(c1ccc(Cl)cc1)c1cccnc1 (racemic) | – | 48300 | –
NC(=O)c1cccc(C(O)(c2ccc(C(F)(F)F)cc2)c2cccnc2)c1 (racemic) | 70 | > 100000 | –
OC(c1ccc(Cl)cc1)(c1cccnc1)c1cncnc1 (racemic) | – | > 100000 | solubility kinetic [3]: > 100 µg/mL; IC50 [4]: 5000 nM; concentration at 1 h [5]: 300 nM; concentration at 8 h [6]: < 2 nM
COc1cccc(C(O)(c2ccc(Cl)cc2)c2cccnc2)c1 (racemic) | 60 | – | –
OC(c1ccc(Cl)cc1)(c1cccnc1)c1ccc(F)cc1F (racemic) | 16 | – | –
NC(c1ccc(Cl)cc1)(c1cccnc1)c1ccccc1Cl (racemic) | 90 | – | –
N#Cc1ccc(C(O)(c2ccc(Cl)cc2)c2cccnc2)c(F)c1 (racemic) | – | > 100000 | –
OC(c1ccc(Cl)cc1)(c1cccnc1)c1ccccc1F (racemic) | 35 | > 100000 | –
CC(C)Oc1ncc(C(O)(c2ccc(Cl)cc2)c2cccnc2)cn1 (racemic) | 60 | > 100000 | –
OC(c1ccc(Cl)cc1)(c1cncnc1)c1ccccc1F (racemic) | – | > 100000 | –
N#CC(c1ccc(Cl)cc1)(c1cccnc1)c1ccccc1Cl (racemic) | 50 | – | –

SMILES | IC50 [1] [nM] | IC50 [2] [nM] | other results
N#Cc1ccc(C(O)(c2ccc(Cl)cc2)c2cccnc2)cc1 (racemic) | 70 | > 100000 | –
Cc1ccc(C(O)(c2ccc(OC(C)C)cc2)c2cccnc2)c(F)c1 (racemic) | 3 | – | –
N#Cc1ccc(C(O)(c2ccc(C(F)(F)F)cc2)c2cccnc2)c(F)c1 (racemic) | 2 | – | solubility kinetic [3]: 6.3 µg/mL (≈ 16.9 µM); IC50 [4]: 4100 nM; concentration at 1 h [5]: 1400 nM; concentration at 8 h [6]: 300 nM; concentration at 24 h [7]: 50 nM
OC(c1ccc(C(F)(F)F)cc1)(c1cccnc1)c1ccc(Cl)cc1F (racemic) | 2 | > 100000 | solubility kinetic [3]: < 1.6 µg/mL; IC50 [4]: 1400 nM; concentration at 1 h [5]: 1240 nM; concentration at 8 h [6]: 230 nM; concentration at 24 h [7]: 3 nM
OC(c1ccc(Cl)cc1)(c1ccccn1)c1ccccc1Cl (racemic) | 27000 | > 100000 | –
Clc1ccc(C(c2cncnc2)c2ccccc2Cl)cc1 (racemic) | – | > 100000 | –
OC(c1ccc(Cl)cc1)(c1cccnc1)c1cncs1 (racemic) | – | > 100000 | –
OC(c1ccc(Cl)cc1)(c1cccnc1)c1ccccc1C(F)(F)F (racemic) | 120 | – | –
OC(c1ccc(Cl)cc1)(c1cnccn1)c1ccccc1Cl (racemic) | – | > 100000 | –
Cc1ccc(C(O)(c2ccc(Cl)cc2)c2cncnc2)cc1 (racemic) | 24 | – | –
OC(c1ccc(C(F)(F)F)cc1)(c1cccnc1)c1cc2ccccc2s1 (racemic) | 20 | – | –
CC(C)Oc1ccc(C(O)(c2cccnc2)c2ccc(Cl)cc2F)cc1 (racemic) | 1 | – | solubility kinetic [3]: 1.6 µg/mL (≈ 4.3 µM); IC50 [4]: 1100 nM
OC(c1ccc(Cl)cc1)(c1cccnc1)c1cccc(F)c1 (racemic) | 100 | 66000 | –
N#Cc1cccc(C(O)(c2ccc(Cl)cc2)c2cccnc2)c1 (racemic) | – | > 100000 | –
CC(C)Oc1cccc(C(O)(c2ccc(Cl)cc2)c2cccnc2)c1 (racemic) | 82 | 67600 | –
CC(C)Oc1ccc(C(O)(c2ccc(Cl)cc2)c2cccnc2)c(F)c1 (racemic) | 26 | 58200 | –
Nc1ncc(C(O)(c2ccc(Cl)cc2)c2cccnc2)s1 (racemic) | 260 | 56000 | –
OC(c1ccc(Cl)cc1)(c1ccc(C(F)(F)F)cc1)c1cncnc1 (racemic) | 197 | 66800 | –
OC(c1ccc(Cl)cc1)(c1cncnc1)c1cccc(F)c1 (racemic) | – | > 100000 | –
OC(c1ccc(Cl)cc1)(c1cccnc1)c1cccc(C(F)(F)F)c1 (racemic) | 70 | – | –
